Source: ChEMBL document CHEMBL1130107, “Discovery of CGS 27023A, a non-peptidic, potent, and orally active stromelysin inhibitor that blocks cartilage degradation in rabbits” (J Med Chem, 1997)

What follows are compounds tested against T1, Stromelysin-1 (Homo sapiens, UniProt P08254) (assay: Inhibition activity against recombinant human stromelysin (Matrix metalloprotease-3)).
T1 sequence (P08254 whole entry): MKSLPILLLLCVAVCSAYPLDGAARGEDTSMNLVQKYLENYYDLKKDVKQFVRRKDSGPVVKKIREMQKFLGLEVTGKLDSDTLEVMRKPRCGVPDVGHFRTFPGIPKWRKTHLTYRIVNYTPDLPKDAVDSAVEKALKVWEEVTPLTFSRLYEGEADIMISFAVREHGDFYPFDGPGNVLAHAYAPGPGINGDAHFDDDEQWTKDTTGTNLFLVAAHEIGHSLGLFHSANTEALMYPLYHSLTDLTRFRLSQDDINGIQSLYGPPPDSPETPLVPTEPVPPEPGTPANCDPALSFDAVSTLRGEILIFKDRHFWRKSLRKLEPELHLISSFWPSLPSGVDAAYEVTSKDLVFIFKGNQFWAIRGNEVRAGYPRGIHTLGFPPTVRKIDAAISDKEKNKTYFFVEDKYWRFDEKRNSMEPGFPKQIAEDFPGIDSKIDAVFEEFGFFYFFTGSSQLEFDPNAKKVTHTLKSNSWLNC

Point of comparison: `CC(C)CN(CC(=O)NO)S(=O)(=O)c1ccc(N(C)C)cc1`, Ki 4.4 µM. Against it:
- COc1ccc(S(=O)(=O)N(CC(=O)NO)Cc2ccc3ccccc3n2)cc1 — 33-fold lower, 0.134 µM
- COc1ccc(S(=O)(=O)N(Cc2ccccc2)[C@H](CC(C)C)C(=O)NO)cc1 — 190-fold lower, 0.023 µM
- COc1ccc(S(=O)(=O)N(Cc2ccccc2)C(C(=O)NO)C(C)C)cc1 (stereo not drawn) — 48-fold lower, 0.092 µM
- COc1ccc(S(=O)(=O)N(Cc2ccccc2)C(C)C(=O)NO)cc1 (stereo not drawn) — 51-fold lower, 0.086 µM
- COc1ccc(S(=O)(=O)NCC(=O)NO)cc1 — the same, 4.4 µM
- COc1ccc(S(=O)(=O)N(Cc2ccccc2)[C@@H](C)C(=O)NO)cc1 — 31-fold lower, 0.141 µM
- COc1ccc(S(=O)(=O)N(Cc2ccccc2)[C@H](C)C(=O)NO)cc1 — 120-fold lower, 0.036 µM
- COc1ccc(S(=O)(=O)N(CCC(C)C)CC(=O)NO)cc1 — 47-fold lower, 0.094 µM
- COc1ccc(CN(CC(=O)NO)S(=O)(=O)c2ccc(OC)cc2)cc1 — 42-fold lower, 0.104 µM
- COc1ccc(S(=O)(=O)N(CC(=O)NO)CC2CCCCC2)cc1 — 72-fold lower, 0.061 µM
- COc1ccc(S(=O)(=O)N(Cc2ccccc2)[C@@H](C(=O)NO)C(C)C)cc1 — 130-fold lower, 0.034 µM
- COc1ccc(S(=O)(=O)N(CC(=O)NO)Cc2ccccc2)cc1 — 63-fold lower, 0.07 µM
- COc1ccc(S(=O)(=O)N(Cc2ccccc2)[C@H](Cc2ccccc2)C(=O)NO)cc1 — 150-fold lower, 0.029 µM
- COc1ccc(S(=O)(=O)N(Cc2ccccc2)C(Cc2ccccc2)C(=O)NO)cc1 (stereo not drawn) — 62-fold lower, 0.071 µM

What follows are compounds tested against T1, Stromelysin-1 (assay: Inhibition activity against recombinant human stromelysin (Matrix metalloprotease-3) (Inactive)).
Outline: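 Substance P (0.5 mM) cleaved by recombinant human stromelysin (8 μg, 2 units) for 30 min at 37 °C with test compound diluted from 10 mM stock into assay buffer. Reaction stopped with 10 mM EDTA. Substance P 7-11 fragment quantified by RP-8 HPLC. IC50 versus inhibitor-free control, mean of two independent measurements. Ki derived from mean IC50 by Waley's method.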

With `CC(C)CN(CC(=O)NO)S(=O)(=O)c1ccc([N+](=O)[O-])cc1` the Ki was “Not Active”.
For `CC(C)CN(CC(=O)NO)S(=O)(=O)c1ccc(C(C)(C)C)cc1`, the Ki was “Not Active”.
In the case of `CC(C)CN(CC(=O)NO)S(=O)(=O)c1ccc(S(C)(=O)=O)cc1`, the Ki is reported as “Not Active”.
